Laboratory results taken from ChEMBL document CHEMBL1123589, “Phenylpiperazine-based radiopharmaceuticals for brain imaging. 3. Synthesis and evaluation of radioiodinated 1-alkyl-4-phenylpiperazines” (J Med Chem, 1987).
Values joined by “and” are separate entries in the source; they are usually repeats but may differ in a detail not shown here. Equal entries are not always repeated.

Legend:
Details in all cases: in vivo
Canis familiaris [1] = assay: The biodistribution of the [131I]-labeled compound in dog (mass= 5.7 kg), 2 hr after intravenous injection was evaluated in brain (ID.kg/g); assay type: ADME, organism-based, Canis lupus familiaris
Outline: (§1)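 One female dog (5.7 kg) premedicated im with acepromazine maleate, then anesthetized iv with sodium nembutal/saline (1:1). Given 1.0 mCi iv of ¹³¹I-labeled agent. Killed 2 h post-dose with iv nembutal. Tissues excised, weighed and counted; blood, fat and muscle masses estimated as 7.5%, 27.5% and 40% of body weight. Expressed as % ID/organ and % ID·kg/g.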

Canis familiaris [2] = assay: The biodistribution of the [131I]-labeled compound in dog (mass= 5.7 kg), 2 hr after intravenous injection was evaluated in cerebellum (ID.kg/g); assay type: ADME, organism-based, Canis lupus familiaris; outline: as §1
Canis familiaris [3] = assay: The biodistribution of the [131I]-labeled compound in dog (mass= 5.7 kg), 2 hr after intravenous injection was evaluated in cortex; assay type: ADME, organism-based, Canis lupus familiaris; outline: as §1
Canis familiaris [4] = assay: The biodistribution of the [131I]-labeled compound in dog (mass= 5.7 kg), 2 hr after intravenous injection was evaluated in cortex (ID.kg/g); assay type: ADME, organism-based, Canis lupus familiaris; outline: as §1
Canis familiaris [5] = assay: The biodistribution of the [131I]-labeled compound in dog (mass= 5.7 kg), 2 hr after intravenous injection was evaluated in fat (ID.kg/g); assay type: ADME, organism-based, Canis lupus familiaris, Adipose tissue; outline: as §1
Rattus norvegicus [6] = assay: The biodistribution of the [125I]-labeled compound in rats after intravenous injection was evaluated in adrenal at 1.00 hrs; value ranges from 0.80-1.14 (ID.kg/g); assay type: ADME, organism-based
Outline: (§2)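 Male Sprague-Dawley rats (250–300 g) under ether anesthesia were given an iv injection of no-carrier-added 125I-labelled agent (10–15 μCi in 0.1 mL saline). The agent was iodinated with chloramine-T in acetate buffer and purified by C-18 HPLC. Groups of N = 3 were killed at 0.25, 1 and 4 h. Blood and tissues were weighed and γ-counted. Values are % ID·kg/g, mean (range).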

Rattus norvegicus [7] = assay: The biodistribution of the [125I]-labeled compound in rats after intravenous injection was evaluated in blood at 1.00 hrs (ID.kg/g); assay type: ADME, organism-based; outline: as §2
Rattus norvegicus [8] = assay: The biodistribution of the [125I]-labeled compound in rats after intravenous injection was evaluated in blood at 4.00 hrs (ID.kg/g); assay type: ADME, organism-based; outline: as §2
Rattus norvegicus [9] = assay: The biodistribution of the [125I]-labeled compound in rats after intravenous injection was evaluated in heart at 0.25 hrs; value ranges from 0.26-0.32 (ID.kg/g); assay type: ADME, organism-based; outline: as §2
Rattus norvegicus [10] = assay: The biodistribution of the [125I]-labeled compound in rats after intravenous injection was evaluated in lung at 4.00 hrs; value ranges from 0.45-0.67 (ID.kg/g); assay type: ADME, organism-based
Outline: (§3)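 Male Sprague-Dawley rats (250–300 g), under ether anesthesia, given 10–15 μCi of the NCA ¹²⁵I-labeled agent iv in 0.1 mL saline. Groups of N = 3 were killed at 0.25, 1 or 4 h. Blood and tissues were removed, weighed and counted in a γ-well scintillation counter. Values are mean % ID·kg/g (range).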

Rattus norvegicus [11] = assay: The biodistribution of the [125I]-labeled compound in rats after intravenous injection was evaluated in muscle at 0.25 hrs (ID.kg/g); assay type: ADME, organism-based, Muscle tissue
Outline: (§4)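 Male Sprague-Dawley rats (250–300 g) under ether anesthesia given iv 0.1 mL saline containing 10–15 μCi of NCA ¹²⁵I-labeled agent (chloramine-T iodination, HPLC-purified). Groups of 3 killed at 0.25, 1 and 4 h. Blood and tissues excised, weighed and γ-counted. Values are mean (range) of % injected dose × body mass (kg) per gram of tissue.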

Canis familiaris [12] = assay: The biodistribution of the [131I]-labeled compound in dog (mass= 5.7 kg), 2 hr after intravenous injection was evaluated in kidney (ID.kg/g); assay type: ADME, organism-based, Canis lupus familiaris; outline: as §1
Canis familiaris [13] = assay: The biodistribution of the [131I]-labeled compound in dog (mass= 5.7 kg), 2 hr after intravenous injection was evaluated in liver (ID.kg/g); assay type: ADME, organism-based, Canis lupus familiaris; outline: as §1
Canis familiaris [14] = assay: The biodistribution of the [131I]-labeled compound in dog (mass= 5.7 kg), 2 hr after intravenous injection was evaluated in lung (ID.kg/g); assay type: ADME, organism-based, Canis lupus familiaris; outline: as §1
Rattus norvegicus [15] = assay: The biodistribution of the [125I]-labeled compound in rats after intravenous injection was evaluated in thyroid at 0.25 hrs; value ranges from 3.39-4.05 (ID.kg/g); assay type: ADME, organism-based, Thyroid gland; outline: as §4
Rattus norvegicus [16] = assay: The biodistribution of the [125I]-labeled compound in rats after intravenous injection was evaluated in brain at 4.00 hrs; value ranges from 0.25-0.41 (ID.kg/g); assay type: ADME, organism-based; outline: as §2
Rattus norvegicus [17] = assay: The biodistribution of the [125I]-labeled compound in rats after intravenous injection was evaluated in fat at 0.25 hr; value ranges from 0.03-0.05 (ID.kg/g); assay type: ADME, organism-based, Adipose tissue; outline: as §2
Rattus norvegicus [18] = assay: The biodistribution of the [125I]-labeled compound in rats after intravenous injection was evaluated in fat at 1.00 hrs (ID.kg/g); assay type: ADME, organism-based, Adipose tissue; outline: as §2
Rattus norvegicus [19] = assay: The biodistribution of the [125I]-labeled compound in rats after intravenous injection was evaluated in brain at 1.00 hrs (ID.kg/g); assay type: ADME, organism-based; outline: as §2
Rattus norvegicus [20] = assay: The biodistribution of the [125I]-labeled compound in rats after intravenous injection was evaluated in fat at 4.00 hrs (ID.kg/g); assay type: ADME, organism-based, Adipose tissue; outline: as §2
Rattus norvegicus [21] = assay: The biodistribution of the [125I]-labeled compound in rats after intravenous injection was evaluated in kidney at 1.00 hrs; value ranges from 0.52-0.61 (ID.kg/g); assay type: ADME, organism-based; outline: as §3
Rattus norvegicus [22] = assay: The biodistribution of the [125I]-labeled compound in rats after intravenous injection was evaluated in kidney at 4.00 hrs; value ranges from 0.32-0.42 (ID.kg/g); assay type: ADME, organism-based; outline: as §3
Rattus norvegicus [23] = assay: The biodistribution of the [125I]-labeled compound in rats after intravenous injection was evaluated in liver at 0.25 hr; value ranges from 0.27-0.39 (ID.kg/g); assay type: ADME, organism-based; outline: as §3
Rattus norvegicus [24] = assay: The biodistribution of the [125I]-labeled compound in rats after intravenous injection was evaluated in liver at 4.00 hrs; value ranges from 0.40-0.52 (ID.kg/g); assay type: ADME, organism-based; outline: as §3
Rattus norvegicus [25] = assay: The biodistribution of the [125I]-labeled compound in rats after intravenous injection was evaluated in heart at 4.00 hrs; value ranges from 0.11-0.15 (ID.kg/g); assay type: ADME, organism-based; outline: as §3
Rattus norvegicus [26] = assay: The biodistribution of the [125I]-labeled compound in rats after intravenous injection was evaluated in kidney at 0.25 hr; value ranges from 0.48-0.58 (ID.kg/g); assay type: ADME, organism-based; outline: as §3
Canis familiaris [27] = assay: The biodistribution of the [131I]-labeled compound in dog (mass= 5.7 kg), 2 hr after intravenous injection was evaluated in adrenal (ID.kg/g); assay type: ADME, organism-based, Canis lupus familiaris; outline: as §1
Canis familiaris [28] = assay: The biodistribution of the [131I]-labeled compound in dog (mass= 5.7 kg), 2 hr after intravenous injection was evaluated in cerebellum; assay type: ADME, organism-based, Canis lupus familiaris; outline: as §1
Rattus norvegicus [29] = assay: The biodistribution of the [125I]-labeled compound in rats after intravenous injection was evaluated in adrenal at 0.25 hrs; value ranges from 1.43-1.71 (ID.kg/g); assay type: ADME, organism-based; outline: as §2
Rattus norvegicus [30] = assay: The biodistribution of the [125I]-labeled compound in rats after intravenous injection was evaluated in muscle at 1.00 hrs (ID.kg/g); assay type: ADME, organism-based, Muscle tissue; outline: as §4
Rattus norvegicus [31] = assay: The biodistribution of the [125I]-labeled compound in rats after intravenous injection was evaluated in liver at 1.00 hrs; value ranges from 0.19-0.24 (ID.kg/g); assay type: ADME, organism-based; outline: as §3

CCCCN1CCN(c2ccc(I)cc2)CC1
Biodistribution (Canis familiaris [1]): 1.824% and 0.165%
Biodistribution (Canis familiaris [2]): 0.165%
Biodistribution (Canis familiaris [3]): 0.1%
Biodistribution (Canis familiaris [4]): 0.171%
Biodistribution (Canis familiaris [5]): 9.41% and 0.034%
Biodistribution (Rattus norvegicus [6]): 1.14%
Biodistribution (Rattus norvegicus [7]): 0.01 % ID·kg/g
Biodistribution (Rattus norvegicus [8]): 0.01 % ID·kg/g
Biodistribution (Rattus norvegicus [9]): 0.32%
Biodistribution (Rattus norvegicus [10]): 0.67%
Biodistribution (Rattus norvegicus [11]): 0.03 % ID·kg/g
Biodistribution (Canis familiaris [12]): 0.182%
Biodistribution (Canis familiaris [13]): 6.68% and 1.88%
Biodistribution (Canis familiaris [14]): 1.287% and 0.143%
Biodistribution (Rattus norvegicus [15]): 4.05%
Biodistribution (Rattus norvegicus [16]): 0.41%
Biodistribution (Rattus norvegicus [17]): 0.05%
Biodistribution (Rattus norvegicus [18]): 0.01 % ID·kg/g
Biodistribution (Rattus norvegicus [19]): 0.28%
Biodistribution (Rattus norvegicus [20]): 0.02%
Biodistribution (Rattus norvegicus [21]): 0.61%
Biodistribution (Rattus norvegicus [22]): 0.42%
Biodistribution (Rattus norvegicus [23]): 0.39%
Biodistribution (Rattus norvegicus [24]): 0.52%
Biodistribution (Rattus norvegicus [25]): 0.15%
Biodistribution (Rattus norvegicus [26]): 0.58%
Biodistribution (Canis familiaris [27]): 0.121% and 0.633%
Biodistribution (Canis familiaris [28]): 1.571%
Biodistribution (Rattus norvegicus [29]): 1.71%
Biodistribution (Rattus norvegicus [30]): 0.04 %ID·kg/g
Biodistribution (Rattus norvegicus [31]): 0.24%
